{"source": "ChEMBL document CHEMBL4828720", "about": "“Macrocyclic Immunoproteasome Inhibitors as a Potential Therapy for Alzheimer's Disease” (J Med Chem, 2021)", "key": {"[1]": {"target": "T1, Proteasome subunit beta type-9 (Homo sapiens, UniProt P28065)", "T1 sequence (P28065 whole entry)": "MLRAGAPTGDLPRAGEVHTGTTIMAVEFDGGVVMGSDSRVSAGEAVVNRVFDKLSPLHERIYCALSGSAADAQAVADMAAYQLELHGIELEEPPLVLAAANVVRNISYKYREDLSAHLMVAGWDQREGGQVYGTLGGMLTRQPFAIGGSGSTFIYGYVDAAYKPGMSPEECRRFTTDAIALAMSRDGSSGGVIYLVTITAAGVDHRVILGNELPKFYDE", "assay": "Inhibition of human 20S proteasome LMP2 activity in human RPMI-8226 cells overexpressing ABCB1 using Ac-PAL-AMC as fluorogenic substrate incubated for 72 hrs by fluorescence assay", "assay_type": "cell-based"}, "[2]": {"test_system": "Proteasome subunit beta type-9 (Canis lupus familiaris)", "assay": "Inhibition of canine 20S proteasome LMP2 activity in MDCK-II cells overexpressing ABCG2 using Ac-PAL-AMC as fluorogenic substrate by fluorescence assay"}, "[3]": {"assay": "Effect on RPE structural integrity in ICR mouse by immunostaining based confocal microscopic analysis", "assay_type": "ADME", "in_short": "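RPE collected after behavioral testing from treated Tg2576 mice and from age-matched non-transgenic ICR mice. Eyecups dissected in ice-cold PBS and retina removed. Tissue permeabilized with 0.2% Triton X-100 for 15 min, blocked with 3% BSA, then anti-β-catenin (1:100) overnight at 4 °C. Alexa 555 secondary 2 h, imaged by confocal microscopy.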"}, "Mus musculus [4]": {"test_system": "Mus musculus", "assay": "In vivo inhibition of immunoproteasome in Tg2576 mouse assessed as reduction in serum IL-1alpha level at 10 mg/kg, iv administered twice weekly for 3 weeks by ELISA", "assay_type": "functional, organism-based", "in_short": "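Serum from Tg2576 mice dosed at 10 mg/kg twice weekly for 3 weeks, diluted 1:5. IL-1α sandwich ELISA: samples and standards 2 h at room temperature, detection antibody 1 h, avidin-HRP 30 min. Stopped with 2N H2SO4 and read at 450 nm against a standard curve of seven twofold dilutions. n=3.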"}, "[5]": {"assay": "Metabolic stability in ICR mouse liver homogenate at 1 uM measured upto 20 mins by LC-MS/MS analysis", "assay_type": "ADME, tissue-based", "details": "tissue homogenate", "in_short": "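Tissues from male ICR mice, 7 weeks old. Heparinized (25 IU/mL) whole blood, or liver homogenized in ice-cold PBS, prewarmed to 37 °C and spiked to a final 1 μM. Samples taken at 0, 10 and 30 min (blood) or 0, 10 and 20 min (liver). […] Remaining drug quantified by C18 LC-MS/MS.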"}, "Mus musculus [6]": {"test_system": "Mus musculus", "assay": "Cognitive enhancing effect in Tg2576 mouse assessed as improvement in spatial learning and memory by measuring increase in time spent in target quadrant at 10 mg/kg, iv administered twice weekly and measured after 6 days during probe trial by Morris water maze test", "assay_type": "functional, organism-based", "details": "time 6.0 day", "in_short": "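Tg2576 mice, 9 months old, given 10 mg/kg twice weekly for 3 weeks. Morris water maze in 25 ± 1 °C water, platform hidden 1-1.5 cm below surface. Three 60-s trials a day from randomized start points for 5 days. Swim paths tracked from an overhead camera. Single probe trial on day 6 scored as time in target quadrant. n=5 treated, n=12 control on days 4-5; Student's t-test.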"}, "[7]": {"target": "T2, Proteasome subunit beta type-8 (Homo sapiens, UniProt P28062)", "T2 sequence (P28062 whole entry)": "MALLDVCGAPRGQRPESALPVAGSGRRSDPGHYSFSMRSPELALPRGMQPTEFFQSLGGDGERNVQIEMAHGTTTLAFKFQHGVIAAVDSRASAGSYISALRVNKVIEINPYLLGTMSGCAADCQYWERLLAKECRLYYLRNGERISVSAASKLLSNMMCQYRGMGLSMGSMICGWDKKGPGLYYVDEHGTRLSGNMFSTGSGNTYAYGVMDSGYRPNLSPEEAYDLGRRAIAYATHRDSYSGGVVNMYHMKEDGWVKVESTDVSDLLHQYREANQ", "assay": "Inhibition of human 20S proteasome LMP7 using Ac-ANW-AMC as fluorogenic substrate measured every minute for 1 hr by fluorescence assay", "in_short": "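Purified human 20S constitutive or immunoproteasome, 50 ng in 20 mM Tris-HCl, 0.5 mM EDTA, 0.035% SDS, pH 8.0. Preincubated 1 h with inhibitor at 3-10,000 nM (8 concentrations). Substrates at 100 μM: Ac-PAL-AMC (LMP2), Ac-nLPnLD-AMC (Y), Ac-ANW-AMC (LMP7). Ac-WLA-AMC (X) at 20 μM. AMC fluorescence (360/460 nm) read each minute for 1 h; 3 replicates.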"}, "[8]": {"assay": "Inhibition of human 20S proteasome Y using Ac-nLPnLD-AMC as fluorogenic substrate measured every minute for 1 hr by fluorescence assay", "in_short": "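Preincubated 1 h with inhibitor at 3-10,000 nM (8 concentrations). Substrates at 100 μM: Ac-PAL-AMC (LMP2), Ac-nLPnLD-AMC (Y), Ac-ANW-AMC (LMP7). Ac-WLA-AMC (X) at 20 μM. AMC fluorescence (360/460 nm) read each minute for 1 h; 3 replicates.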"}, "[9]": {"assay": "Drug concentration in ICR mouse brain at 10 mg/kg, iv after 1 hr by LC-MS/MS analysis", "assay_type": "ADME, organism-based", "details": "in vivo", "in_short": "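ICR mice received a single intravenous dose of 10 mg/kg. Brain homogenates taken at 1 h post-dose were assayed for compound level and for LMP2 activity.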"}}, "note": "Active and inactive are the calls of the source. The calls are words filed in the database; no cut-off is given here.", "data": [{"compound": "C[C@]1(C(=O)[C@H](Cc2ccccc2)NC(=O)[C@@H]2Cc3ccc(cc3)OCCCCCCCC(=O)N3CCC[C@H]3C(=O)N2)CO1", "values": [{"measurement": "IC50", "setting": "[1]", "value": 0.106, "unit": "µM"}, {"measurement": "inhibition", "setting": "[2]", "value": "Active"}, {"measurement": "Activity", "setting": "[3]", "value": "Non-Toxic"}, {"measurement": "inhibition", "setting": "Mus musculus [4]", "value": "Active"}, {"measurement": "Stability", "setting": "[5]", "value": "Stable"}, {"measurement": "Activity", "setting": "Mus musculus [6]", "value": "Active"}, {"measurement": "IC50", "setting": "[7]", "value": 0.399, "unit": "µM"}, {"measurement": "IC50", "setting": "[8]", "value": 8.38, "unit": "µM"}, {"measurement": "Ct", "setting": "[9]", "value": 3.5, "unit": "pmol/g"}]}]}
